According to PMC2943143 (Biochemical pharmacology, 2010):
“Also recorded” adds a separate entry of the source.

Experiments:
[1] = molecular target: T1, human pol κ (Homo sapiens, UniProt Q9UBT6); assay: Pol assay, pol κ; assay type: biochemical; details: for Ki: pol κ
T1 sequence (Q9UBT6 1-560 limits assumed): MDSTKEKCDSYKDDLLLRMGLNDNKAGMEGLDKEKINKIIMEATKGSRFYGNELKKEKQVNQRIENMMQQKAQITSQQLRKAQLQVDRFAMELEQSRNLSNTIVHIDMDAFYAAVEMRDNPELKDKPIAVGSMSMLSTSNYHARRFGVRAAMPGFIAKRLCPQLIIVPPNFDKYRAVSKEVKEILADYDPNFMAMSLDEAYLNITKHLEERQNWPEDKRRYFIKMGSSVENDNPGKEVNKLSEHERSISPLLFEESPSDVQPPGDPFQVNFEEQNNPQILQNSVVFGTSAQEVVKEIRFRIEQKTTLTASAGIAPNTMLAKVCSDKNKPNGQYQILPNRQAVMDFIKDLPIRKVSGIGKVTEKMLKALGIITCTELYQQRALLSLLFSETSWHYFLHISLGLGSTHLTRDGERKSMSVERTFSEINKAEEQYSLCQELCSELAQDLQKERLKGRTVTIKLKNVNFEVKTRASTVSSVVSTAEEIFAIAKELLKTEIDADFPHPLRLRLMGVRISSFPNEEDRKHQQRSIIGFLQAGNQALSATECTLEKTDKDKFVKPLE
Outline: (§1)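 Test compound was dissolved in DMSO and sonicated 30 s. It was preincubated with enzyme (0.05 unit final) in 50 mM Tris-HCl pH 7.5, 1 mM DTT, 50% glycerol and 0.1 mM EDTA at 0 °C for 10 min. This was added to each enzyme's standard reaction mix with poly(dA)/oligo(dT)18 (A/T = 2/1) template-primer and dTTP substrate, then incubated at 37 °C for 60 min. Activity is given as % of inhibitor-free control.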

[2] = molecular target: rat pol β (Rattus norvegicus, UniProt P06766); assay: Pol assay, rat pol β; assay type: biochemical; details: for Ki: pol β, Dixon plot
Outline: as §1

[3] = molecular target: human pol λ (full-length, residues 1–575) (Homo sapiens, UniProt Q9UGP5); assay: Pol assay, full-length human pol λ; assay type: biochemical; details: 100 and 1,000 nM PGG, Fig. 1C
Outline: as §1

[4] = molecular target: del-1 pol λ (133–575) (Homo sapiens, UniProt Q9UGP5); assay: Pol assay, del-1 pol λ mutant; assay type: biochemical; details: dose-response, Fig. 4B
Outline: as §1

[5] = test system: cauliflower pol α; assay: Pol assay, cauliflower pol α; assay type: biochemical; details: supplemental Fig. S1A
Outline: as §1

[6] = molecular target: rice pol λ (Oryza sativa subsp. japonica, UniProt Q67VC8); assay: Pol assay, rice pol λ; assay type: biochemical; details: supplemental Fig. S1A
Outline: as §1

[7] = molecular target: T4 pol (Enterobacteria phage T4, UniProt P04415); assay: Pol assay, T4 pol; assay type: biochemical; details: supplemental Fig. S1A
Outline: as §1

[8] = test system: calf primase of pol α; assay: Primase assay; assay type: biochemical; details: highest tested concentration 1 μM, supplemental Fig. S1B
[9] = molecular target: HIV-1 reverse transcriptase (Human immunodeficiency virus type 1 group M subtype B, UniProt P04585); assay: HIV-1 reverse transcriptase assay; assay type: biochemical, Human immunodeficiency virus type-1 (HIV-1); details: highest tested concentration 1 μM, supplemental Fig. S1B
Outline: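 Recombinant HIV-1 reverse transcriptase used poly(rA)/oligo(dT)18 (A/T = 2/1) template-primer and dTTP substrate. Enzyme (0.05 unit) was preincubated with test compound in sonicated DMSO at 0 °C for 10 min in Tris-HCl pH 7.5/DTT/glycerol/EDTA buffer. Reaction ran at 37 °C for 60 min. Activity is given as % of control.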

[10] = molecular target: human telomerase (Homo sapiens, UniProt O14746); assay: Telomerase assay; assay type: biochemical; details: highest tested concentration 1 μM, supplemental Fig. S1B
[11] = molecular target: T7 RNA polymerase (Escherichia phage T7, UniProt P00573); assay: T7 RNA polymerase assay; assay type: biochemical; details: highest tested concentration 1 μM, supplemental Fig. S1B
[12] = molecular target: T4 polynucleotide kinase (Enterobacteria phage T4, UniProt P06855); assay: T4 polynucleotide kinase assay; assay type: biochemical; details: highest tested concentration 1 μM, supplemental Fig. S1B
[13] = molecular target: bovine DNase I (Bos taurus, UniProt P00639); assay: DNase I assay; assay type: biochemical; details: highest tested concentration 1 μM, supplemental Fig. S1B
Outline: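 Topoisomerases I and II were purified from human placenta, and DNase I came from bovine pancreas. Each activity was measured in a standard assay following the supplier's specifications.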

[14] = test system: calf thymus double-stranded DNA (dsDNA); assay: Thermal transition of DNA; assay type: binding; details: 15 μM compound, calf thymus dsDNA 6 μg/ml, pH 7.0
Outline: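 Calf thymus dsDNA (6 μg/ml) in 0.1 M sodium phosphate pH 7.0 with 1% DMSO was tested with or without test compound, with ethidium bromide as intercalator control. Samples were equilibrated at 78 °C for 10 min, then raised 1 °C every 2 min. Absorbance was recorded on a spectrophotometer with a thermoelectric cell holder, and compound-only absorbance was subtracted to give Tm.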

[15] = molecular target: Xanthine oxidase; details: read-out: IC50, Xanthine oxidase; cited from earlier work
[16] = test system: Beta-secretase; details: cited from earlier work
[17] = test system: rat liver microsomal 5 α-reductase; details: cited from earlier work
[18] = molecular target: Neutral endopeptidase; details: read-out: IC50, Neutral endopeptidase; cited from earlier work
[19] = molecular target: HIV integrase; details: read-out: IC50, HIV integrase; cited from earlier work
[20] = molecular target: HIV reverse transcriptase; details: read-out: IC50, HIV reverse transcriptase; cited from earlier work
[21] = test system: mouse Lewis lung cancer allografts; details: dose-dependent in the range of 4 and 20 mg/kg, syngenic mice; cited from earlier work
[22] = unchanged at 30, 60 and 90 nM PGG

Chain of human pol λ (full-length, residues 1–575) (Q9UGP5 whole entry, the tested form may be a part): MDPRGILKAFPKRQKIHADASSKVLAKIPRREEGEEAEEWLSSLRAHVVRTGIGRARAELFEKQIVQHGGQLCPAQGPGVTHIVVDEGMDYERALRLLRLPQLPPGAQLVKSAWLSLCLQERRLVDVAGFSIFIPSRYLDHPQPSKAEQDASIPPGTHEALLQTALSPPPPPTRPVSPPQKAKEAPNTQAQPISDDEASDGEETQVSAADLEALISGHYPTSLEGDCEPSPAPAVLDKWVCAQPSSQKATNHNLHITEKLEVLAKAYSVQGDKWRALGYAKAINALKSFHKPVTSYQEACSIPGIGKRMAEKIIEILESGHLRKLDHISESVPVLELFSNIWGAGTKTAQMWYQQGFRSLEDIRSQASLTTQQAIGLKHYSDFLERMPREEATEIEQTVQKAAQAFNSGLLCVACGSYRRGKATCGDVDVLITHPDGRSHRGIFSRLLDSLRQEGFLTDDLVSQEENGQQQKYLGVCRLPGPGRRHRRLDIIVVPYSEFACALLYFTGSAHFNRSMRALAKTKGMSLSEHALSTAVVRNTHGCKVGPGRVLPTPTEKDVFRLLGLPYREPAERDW
Chain of human telomerase (O14746 whole entry): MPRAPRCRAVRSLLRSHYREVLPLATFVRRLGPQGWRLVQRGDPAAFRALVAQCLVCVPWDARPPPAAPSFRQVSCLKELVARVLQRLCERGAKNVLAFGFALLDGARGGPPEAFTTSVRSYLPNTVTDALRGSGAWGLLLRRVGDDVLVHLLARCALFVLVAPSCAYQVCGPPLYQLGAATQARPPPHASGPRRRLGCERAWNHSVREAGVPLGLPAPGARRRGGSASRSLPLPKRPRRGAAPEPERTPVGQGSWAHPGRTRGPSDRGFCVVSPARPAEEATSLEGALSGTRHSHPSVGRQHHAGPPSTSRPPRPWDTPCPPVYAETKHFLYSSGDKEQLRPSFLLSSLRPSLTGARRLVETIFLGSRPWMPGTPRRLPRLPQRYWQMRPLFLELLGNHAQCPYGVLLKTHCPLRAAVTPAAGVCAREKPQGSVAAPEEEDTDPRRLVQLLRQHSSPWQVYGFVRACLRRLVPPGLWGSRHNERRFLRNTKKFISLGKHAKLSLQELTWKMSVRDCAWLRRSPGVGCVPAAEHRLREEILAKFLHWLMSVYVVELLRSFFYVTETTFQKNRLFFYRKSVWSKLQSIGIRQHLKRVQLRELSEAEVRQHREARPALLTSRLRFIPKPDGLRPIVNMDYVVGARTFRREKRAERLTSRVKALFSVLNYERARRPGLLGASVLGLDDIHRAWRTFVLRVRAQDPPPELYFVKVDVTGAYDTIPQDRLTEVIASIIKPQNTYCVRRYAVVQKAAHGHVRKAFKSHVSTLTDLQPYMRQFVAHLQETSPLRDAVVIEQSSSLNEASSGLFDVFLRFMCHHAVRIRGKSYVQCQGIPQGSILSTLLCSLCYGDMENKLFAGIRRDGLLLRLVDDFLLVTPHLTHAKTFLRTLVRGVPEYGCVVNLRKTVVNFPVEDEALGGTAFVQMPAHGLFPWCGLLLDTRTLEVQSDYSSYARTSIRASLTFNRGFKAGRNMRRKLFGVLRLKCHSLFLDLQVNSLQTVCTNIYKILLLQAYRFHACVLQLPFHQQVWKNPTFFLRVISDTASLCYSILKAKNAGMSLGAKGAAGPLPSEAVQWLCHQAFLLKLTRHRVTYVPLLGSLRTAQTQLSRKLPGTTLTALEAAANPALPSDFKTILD
Chain of rice pol λ (Q67VC8 whole entry): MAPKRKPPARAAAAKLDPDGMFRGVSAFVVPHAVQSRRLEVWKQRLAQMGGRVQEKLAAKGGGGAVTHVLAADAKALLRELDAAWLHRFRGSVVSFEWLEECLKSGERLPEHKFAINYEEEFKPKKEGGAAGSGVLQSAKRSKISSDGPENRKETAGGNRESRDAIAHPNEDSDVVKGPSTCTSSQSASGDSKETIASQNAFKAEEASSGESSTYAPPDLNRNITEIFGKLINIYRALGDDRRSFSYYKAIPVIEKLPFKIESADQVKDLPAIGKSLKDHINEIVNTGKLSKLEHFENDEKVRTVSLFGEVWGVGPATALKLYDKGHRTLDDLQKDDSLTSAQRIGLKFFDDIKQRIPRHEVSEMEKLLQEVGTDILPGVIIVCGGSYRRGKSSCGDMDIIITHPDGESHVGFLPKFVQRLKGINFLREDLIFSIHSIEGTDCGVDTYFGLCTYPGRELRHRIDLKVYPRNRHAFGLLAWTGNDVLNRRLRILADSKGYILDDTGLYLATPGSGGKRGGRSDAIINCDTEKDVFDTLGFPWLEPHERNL
Chain of T4 polynucleotide kinase (P06855 whole entry): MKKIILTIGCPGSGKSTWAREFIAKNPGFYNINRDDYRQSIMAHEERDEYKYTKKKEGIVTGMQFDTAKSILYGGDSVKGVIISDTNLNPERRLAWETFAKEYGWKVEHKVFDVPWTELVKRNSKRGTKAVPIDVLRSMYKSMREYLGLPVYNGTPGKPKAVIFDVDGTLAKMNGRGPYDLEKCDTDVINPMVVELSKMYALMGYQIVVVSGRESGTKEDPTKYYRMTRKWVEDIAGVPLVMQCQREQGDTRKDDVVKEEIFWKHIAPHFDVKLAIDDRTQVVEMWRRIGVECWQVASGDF
Chain of T7 RNA polymerase (P00573 whole entry): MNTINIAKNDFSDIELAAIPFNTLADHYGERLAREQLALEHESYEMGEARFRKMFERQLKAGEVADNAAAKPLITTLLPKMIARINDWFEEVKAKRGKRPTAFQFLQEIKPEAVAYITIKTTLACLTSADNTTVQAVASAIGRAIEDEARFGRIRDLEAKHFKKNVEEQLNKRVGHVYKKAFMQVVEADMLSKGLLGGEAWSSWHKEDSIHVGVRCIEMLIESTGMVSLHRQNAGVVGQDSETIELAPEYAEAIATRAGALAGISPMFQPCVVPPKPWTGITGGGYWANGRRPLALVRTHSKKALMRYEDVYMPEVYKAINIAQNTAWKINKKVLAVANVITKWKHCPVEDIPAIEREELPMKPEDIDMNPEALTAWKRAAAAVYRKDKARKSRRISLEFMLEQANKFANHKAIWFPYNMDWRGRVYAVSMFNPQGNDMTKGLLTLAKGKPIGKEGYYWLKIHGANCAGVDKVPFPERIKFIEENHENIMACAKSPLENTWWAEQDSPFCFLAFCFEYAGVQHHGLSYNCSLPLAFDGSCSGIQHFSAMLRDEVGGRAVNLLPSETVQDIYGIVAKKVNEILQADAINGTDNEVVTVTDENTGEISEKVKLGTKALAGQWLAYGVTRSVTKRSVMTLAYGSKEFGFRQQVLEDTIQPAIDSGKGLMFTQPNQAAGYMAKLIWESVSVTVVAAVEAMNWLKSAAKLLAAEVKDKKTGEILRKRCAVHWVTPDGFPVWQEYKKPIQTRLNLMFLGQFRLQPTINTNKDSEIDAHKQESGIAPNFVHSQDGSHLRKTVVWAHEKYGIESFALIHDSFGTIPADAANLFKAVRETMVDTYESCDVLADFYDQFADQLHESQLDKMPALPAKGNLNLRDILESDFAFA
Chain of del-1 pol λ (133–575) (Q9UGP5 133-575): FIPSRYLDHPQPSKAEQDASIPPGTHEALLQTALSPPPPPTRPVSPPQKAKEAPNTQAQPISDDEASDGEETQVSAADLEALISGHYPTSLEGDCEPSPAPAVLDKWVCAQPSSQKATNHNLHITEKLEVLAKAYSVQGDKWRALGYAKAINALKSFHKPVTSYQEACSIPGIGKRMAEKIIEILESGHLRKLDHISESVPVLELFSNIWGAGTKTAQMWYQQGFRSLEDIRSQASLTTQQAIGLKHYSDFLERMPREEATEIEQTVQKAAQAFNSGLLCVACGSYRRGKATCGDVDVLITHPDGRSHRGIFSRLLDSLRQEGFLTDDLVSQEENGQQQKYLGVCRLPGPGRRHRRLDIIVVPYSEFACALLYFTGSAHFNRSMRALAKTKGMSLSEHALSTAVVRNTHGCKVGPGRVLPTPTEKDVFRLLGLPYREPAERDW
Chain of bovine DNase I (P00639 23-282): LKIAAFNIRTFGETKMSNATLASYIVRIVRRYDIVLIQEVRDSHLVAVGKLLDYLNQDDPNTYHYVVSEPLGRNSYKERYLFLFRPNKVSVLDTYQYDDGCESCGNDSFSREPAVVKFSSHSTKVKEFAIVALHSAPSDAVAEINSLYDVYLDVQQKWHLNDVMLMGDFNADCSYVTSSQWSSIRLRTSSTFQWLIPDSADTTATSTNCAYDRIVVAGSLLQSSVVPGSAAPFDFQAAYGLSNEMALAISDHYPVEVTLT
Chain of T4 pol (P04415 whole entry): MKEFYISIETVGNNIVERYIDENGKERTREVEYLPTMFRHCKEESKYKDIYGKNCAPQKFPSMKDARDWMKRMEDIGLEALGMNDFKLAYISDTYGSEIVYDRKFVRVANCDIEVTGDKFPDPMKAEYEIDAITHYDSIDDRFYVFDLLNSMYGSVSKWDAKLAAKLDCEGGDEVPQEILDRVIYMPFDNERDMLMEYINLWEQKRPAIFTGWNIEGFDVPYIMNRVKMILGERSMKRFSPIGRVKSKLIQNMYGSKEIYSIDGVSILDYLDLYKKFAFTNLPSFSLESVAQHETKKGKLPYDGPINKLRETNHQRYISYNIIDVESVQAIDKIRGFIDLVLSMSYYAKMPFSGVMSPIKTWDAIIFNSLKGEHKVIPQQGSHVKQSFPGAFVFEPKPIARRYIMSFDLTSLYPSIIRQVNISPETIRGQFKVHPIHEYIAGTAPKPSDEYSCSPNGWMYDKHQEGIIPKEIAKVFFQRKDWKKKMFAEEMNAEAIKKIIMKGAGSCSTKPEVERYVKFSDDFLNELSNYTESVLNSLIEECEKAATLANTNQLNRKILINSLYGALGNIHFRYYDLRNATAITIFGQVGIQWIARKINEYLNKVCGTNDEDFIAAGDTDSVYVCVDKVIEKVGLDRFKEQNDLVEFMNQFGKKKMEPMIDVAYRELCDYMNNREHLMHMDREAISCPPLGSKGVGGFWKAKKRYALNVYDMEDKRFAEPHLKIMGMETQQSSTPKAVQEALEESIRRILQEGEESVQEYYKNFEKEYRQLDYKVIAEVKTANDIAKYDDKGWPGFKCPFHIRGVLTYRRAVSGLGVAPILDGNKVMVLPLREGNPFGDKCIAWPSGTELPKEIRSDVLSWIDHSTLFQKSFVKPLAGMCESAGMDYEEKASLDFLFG

O=C(OC[C@H]1O[C@@H](OC(=O)c2cc(O)c(O)c(O)c2)[C@H](OC(=O)c2cc(O)c(O)c(O)c2)[C@@H](OC(=O)c2cc(O)c(O)c(O)c2)[C@@H]1OC(=O)c1cc(O)c(O)c(O)c1)c1cc(O)c(O)c(O)c1 [PGG, 1,2,3,4,6-penta-O-galloyl-β-D-glucose]
IC50 [1]: 30 nM
Mode of Inhibition, pol κ, DNA template-primer [1]: Non-competitive for DNA template-primer
Mode of Inhibition, pol κ, dNTP [1]: Non-competitive for dNTP
effect on pol κ activity ([1]; 100 and 1,000 nM PGG, Fig. 1C): significantly inhibit
Ki ([1]; with respect to DNA template-primer): 9.3 nM
Ki ([1]; with respect to dNTP): 15.1 nM
effect of 0.05% NP-40 on the inhibitory effect on pol κ ([1]; PGG 10 and 100 nM, supplemental Table S1): not reversed
effect of poly(rC) or BSA on the inhibitory effect on pol κ ([1]; poly(rC) 50 μM, BSA 200 μg/ml): neither poly(rC) nor BSA influenced
IC50 ([2]; IC50, pol β, poly(dA)/oligo(dT)18 and dTTP, 0.05 unit enzyme): 108 to 160 nM
Ki ([2]; for the DNA template-primer): 20.1 nM
Ki ([2]; for the dNTP substrate): 23.8 nM
effect of 0.05% NP-40 on the inhibitory effect on pol β ([2]; PGG 100 nM and 200 nM, supplemental Table S1): not reversed
Mode of Inhibition, pol β, DNA template-primer ([2]; double reciprocal plots): competitively; also recorded: Competitive for DNA template-primer
Mode of Inhibition, pol β, dNTP ([2]; double reciprocal plots): competitively; also recorded: Competitive for dNTP
effect of poly(rC) or BSA on the inhibitory effect on pol β ([2]; poly(rC) 50 μM, BSA 200 μg/ml): neither poly(rC) nor BSA influenced
apparent Vmax of pol β, DNA template-primer [2, 22]: 111 pmol/h
apparent Vmax of pol β, dNTP substrate [2, 22]: 62.5 pmol/h
effect on pol λ activity [3]: not affected; also recorded: not sensitive
inhibition of del-1 pol λ activity [4]: dose-dependently inhibited
effect on cauliflower pol α activity [5]: not influenced
effect on rice pol λ activity [6]: not influenced
effect on T4 pol activity [7]: not influenced
effect on calf primase of pol α activity [8]: did not suppress
effect on HIV-1 reverse transcriptase activity [9]: did not suppress
effect on human telomerase activity [10]: did not suppress
effect on T7 RNA polymerase activity [11]: did not suppress
effect on T4 polynucleotide kinase activity [12]: did not suppress
effect on bovine DNase I activity [13]: did not suppress
effect on melting temperature (Tm) / thermal transition of dsDNA [14]: no effect
IC50 [15]: 3200 nM
Mode of Inhibition, Beta-secretase [16]: Non-competitive for Rh-EVNLDAEFK-Quencher
IC50 ([16]; read-out: IC50, Beta-secretase): 3760 nM
Ki ([16]; read-out: Ki, Beta-secretase): 5130 nM
Mode of Inhibition, 5-alpha-Reductase, NADPH [17]: competitive inhibitor; also recorded: Competitive for NADPH
Mode of Inhibition, 5-alpha-Reductase, testosterone [17]: non-competitive inhibitor; also recorded: Non-competitive for testosterone
IC50 ([17]; read-out: IC50, 5-alpha-Reductase): 7800 nM
Ki ([17]; read-out: Ki, 5-alpha-Reductase, NADPH, competitive for NADPH): 480 nM
IC50 [18]: 12500 nM
IC50 [19]: 13700 nM
IC50 [20]: > 100000 nM
in vivo growth of Lewis lung cancer allografts [21]: suppresses
